Compound activity (PubChem)
Most compounds without a hit are left out; they make up all but 4.2% or so of the library.
AI-2 QS modul: modulators of Vibrio harveyi AI-2 quorum sensing system | activity change, % at 7.5 µM | 300,000 tested, 0.4% active | Vibrio harveyi JMH597 AI-2 luminescence/OD600 ratio, 9 h; hits give low values; strain lacks LuxN and CqsS sensors; 0 = neutral-control median; in the data active = activity change below about -75%, passing the limit was not always enough; inconclusive = no clear call, values can overlap the other calls;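 also: luminescence divided by OD600 gain over 9 h not by final OD600 alone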
KCNQ1 inh: inhibitors of human KCNQ1 potassium channel. P51787. CHO-K1 KCNQ1, FluxOR thallium flux fluorescence; hits give high values. B-score at 10 µM. 310,000 tested, 1.3% active. AID 2642;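 active = compounds whose thallium flux B-score, printed positive for inhibition, exceeds three library SD while starting fluorescence stays within three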;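 also: channel opened by potassium depolarization with thallium stimulus after 20 min compound exposure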
SUMO Mot1 rescue: SUMOylation pathway inhibition by Mot1-301 growth rescue; S. cerevisiae Mot1-301 growth rescue, ATP luminescence, 38.5C; percent above DMSO median, 100 means doubled; AID 2716; growth rescue, % at 18.8 µM; 320,000 tested, 1% active;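 active = every valid replicate shows activation above 250% relative to neutral control wells; inactive = the rest, any valid replicate at or below 250%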;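 also: OY570 slx delta 5 strain wells were the positive control but not used for scaling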
hERG rescue: hERG (human) protection from proarrhythmic block | CHO-hERG, FluxOR thallium flux, dofetilide IC70 present | activation (rescue from dofetilide block), less the hit threshold, % at 10 µM | 310,000 tested, 0.51% active;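 active = activation above the mean of controls blocked by dofetilide plus 5 SD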;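 also: thallium influx through hERG after potassium depolarization seen as dye fluorescence rise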
Target sequence (Q12809 whole entry, looked up): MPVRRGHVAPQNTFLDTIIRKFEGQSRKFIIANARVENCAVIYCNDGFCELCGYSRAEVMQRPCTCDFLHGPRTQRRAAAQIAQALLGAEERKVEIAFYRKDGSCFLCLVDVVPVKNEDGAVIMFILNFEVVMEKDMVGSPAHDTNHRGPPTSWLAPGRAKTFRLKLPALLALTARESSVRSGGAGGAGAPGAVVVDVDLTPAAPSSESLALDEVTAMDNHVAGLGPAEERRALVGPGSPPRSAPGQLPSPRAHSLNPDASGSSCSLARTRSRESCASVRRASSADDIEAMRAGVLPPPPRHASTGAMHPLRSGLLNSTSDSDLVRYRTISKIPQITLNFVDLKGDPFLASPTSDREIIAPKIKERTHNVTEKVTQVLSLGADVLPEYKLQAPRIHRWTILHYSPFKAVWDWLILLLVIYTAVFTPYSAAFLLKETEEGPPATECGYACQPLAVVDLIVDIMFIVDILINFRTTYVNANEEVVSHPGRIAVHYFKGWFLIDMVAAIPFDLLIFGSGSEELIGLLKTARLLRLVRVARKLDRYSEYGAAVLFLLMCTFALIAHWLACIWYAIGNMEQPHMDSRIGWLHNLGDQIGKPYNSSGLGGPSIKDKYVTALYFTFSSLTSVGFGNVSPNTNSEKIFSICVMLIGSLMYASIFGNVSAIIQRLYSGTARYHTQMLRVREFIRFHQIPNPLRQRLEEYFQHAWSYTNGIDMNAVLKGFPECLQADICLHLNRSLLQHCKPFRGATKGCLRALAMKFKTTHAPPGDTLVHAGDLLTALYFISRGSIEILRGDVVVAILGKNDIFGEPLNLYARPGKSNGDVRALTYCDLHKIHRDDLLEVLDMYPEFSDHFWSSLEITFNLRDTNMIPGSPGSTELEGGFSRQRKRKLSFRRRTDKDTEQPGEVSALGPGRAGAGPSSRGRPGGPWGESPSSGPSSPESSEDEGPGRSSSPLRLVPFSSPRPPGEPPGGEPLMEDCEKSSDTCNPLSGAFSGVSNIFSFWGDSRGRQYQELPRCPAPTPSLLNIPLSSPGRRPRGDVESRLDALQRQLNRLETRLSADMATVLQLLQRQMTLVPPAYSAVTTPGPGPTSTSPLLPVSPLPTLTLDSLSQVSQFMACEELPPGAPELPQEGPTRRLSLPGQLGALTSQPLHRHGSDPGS
KCC2 mod: modulators of human KCC2 chloride dependent transport. Q9H2X9. 190,000 tested, 2.2% active. B-score of Tl+ flux slope (higher = more flux/activation; lower = inhibition) at 10 µM. AID 1456. KCC2 cells, thallium flux FluoZin-2 fluorescence;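 active = thallium flux slope and its plate-corrected score both differing from the plate sample mean at a set confidence after two filtering rounds, in either direction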;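 also: slope of fluorescence scaled to starting intensity during 10 to 20 s after thallium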
KCNQ1 pot: potentiators or activators of human KCNQ1 potassium channel; CHO-K1 KCNQ1, thallium flux FluxOR fluorescence; hits give high values; 310,000 tested, 0.35% active; B-score at 10 µM; P51787; AID 2648;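 active = fluorescence ratio B-score, a plate-corrected score, at least three library SD, with initial intensity B-score within 5 SD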
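Assay system: CHO-K1 cells stably expressing KCNQ1. Medium: assay buffer for compound exposure, DMSO matched across wells. Timing: 37 °C overnight plating, 90-min dark dye load, 20-min compound pretreatment. Signal: kinetic FluxOR fluorescence, 10 s baseline plus 110 s post-stimulus.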
JMH597 growth: retest: inhibitors of Vibrio harveyi JMH597 growth; shares compounds with AI-2 QS modul; OD600 absorbance, 9 h; lacks LuxN and CqsS sensors; growth inhibition, % at 7.5 µM; 750 tested, 1% active; AID 2726;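 active = every replicate shows growth inhibition above 50%; inconclusive = at least half, but not all, replicates pass that cutoff; inactive = fewer than half of replicates pass it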
BB721 lum counter: retest counter-screen: BB721 constitutive quorum sensing luminescence decrease. inhibition, % at 7.5 µM. shares compounds with AI-2 QS modul. 750 tested, 95% active. Vibrio harveyi BB721 luminescence, 9 h;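 active = inhibition above about 80% in every replicate, not just on average, limit read from the data; inconclusive = at least half of replicates past the limit, but not all; inactive = fewer than half of replicates past the limit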
BB721 growth: retest: blocks Vibrio harveyi BB721 growth | growth inhibition, % at 7.5 µM | OD600 absorbance, 9 h | AID 2728 | 750 tested, 3% active | shares compounds with AI-2 QS modul;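 active = every replicate shows growth inhibition above 50%; inconclusive = at least half but not all replicates above 50% inhibition; inactive = under half of replicates above 50% inhibition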
AI-2 QS JMH597: Vibrio harveyi AI-2 signaling luminescence modulation – JMH597 strain, confirmation; shares compounds with AI-2 QS modul; Vibrio harveyi JMH597 AI-2 quorum sensing luminescence, 9 h; luxN and CqsS knockout, AI-2 only; inhibition, % at 7.5 µM; 750 tested, 97% active;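 active = every replicate shows more than 75% inhibition of signal versus neutral control wells; inconclusive = half to three quarters of replicates exceed 75% inhibition; inactive = fewer than half of replicates exceed 75% inhibition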
* = called active by the depositor; i = inactive; ? = inconclusive; nt = no result given.

SMILES	AI-2 QS modul	KCNQ1 inh	SUMO Mot1 rescue	hERG rescue	KCC2 mod	KCNQ1 pot	JMH597 growth	BB721 lum counter	BB721 growth	AI-2 QS JMH597
O=C(COc1ccc2ccccc2c1)NNC(=O)c1cnccn1	-6.4	i	-6.8	-4.2	0.426	i	nt	nt	nt	nt
O=C(OCc1ccccc1)c1cn(-c2ccccc2)nc1-c1ccncc1	-5.4	i	21.4	-9.0	0.373	i	nt	nt	nt	nt
Cc1ccc(CCC(=O)Nc2ccc(C#N)cc2)o1	-79.9*	i	-6.1	-4.5	nt	i	26.2	90.3*	23.3	92.9*
O=C(O)/C=C\c1cccc(-n2nnnc2SCc2ccccc2F)c1	35.7	i	3.1	-0.1	nt	i	nt	nt	nt	nt
O=C(NCc1ccc2c(c1)OCO2)Nc1ccc2nsnc2c1	-84.8*	i	1.5	-11.6	0.4	i	79.0*	97.3*	3.0	99.4*
COc1ccc(S(=O)(=O)n2cccc2)cc1	?	i	0.1	-5.2	nt	i	23.8	96.0*	-23.9	99.4*
O=C(CN1C(=O)NC2(CCOc3ccccc32)C1=O)Nc1ccc(F)c(F)c1F (stereo not given)	-79.4*	i	-5.2	-8.4	0.156	i	-6.1	87.2*	-8.2	91.3*
Cc1occc1C(=O)Nc1cccc([N+](=O)[O-])c1C	23.8	i	-0.6	-5.3	-0.0691	i	nt	nt	nt	nt
CC(C)c1ccc(NC(=O)C2CSC3(C)CCC(=O)N23)cc1 (stereo not given)	-91.3*	i	-15.8	-13.0	nt	i	3.2	93.2*	1.1	96.0*
Cc1ccc(Cn2ncn(-c3ccccc3)c2=O)cc1	?	i	nt	-16.0	0.896	i	4.1	94.8*	26.1	96.6*
C=CCOc1ccccc1CN(C(=O)CCl)c1ccc2c(c1)OCO2	34.4	i	4.9	-6.0	nt	i	nt	nt	nt	nt
Cc1cc(C(=O)NNC(=O)c2ccc(S(=O)(=O)N(C)C)cc2)c(C)o1	-84.4*	i	-12.8	-4.9	0.211	i	11.6	88.0*	12.1	93.2*
CCN(CC(=O)NCc1cccs1)C(=O)/C=C/c1cccc(Cl)c1Cl	7.2	i	-4.2	-13.7	nt	i	nt	nt	nt	nt
O=C(Nc1nnc(-c2cccs2)o1)c1ccco1	62.9	i	2.8	-12.6	-0.0363	i	nt	nt	nt	nt
O=C(NCc1ccccn1)c1cccc(S(=O)(=O)NCc2ccccc2)c1	25.5	i	285.7	-4.6	nt	i	nt	nt	nt	nt
COc1ccc(OC)c(NC(=O)COC(=O)CCc2ccc(S(=O)(=O)N3CCOCC3)cc2)c1	nt	nt	-5.8	nt	nt	nt	nt	nt	nt	nt
CC(C)c1ccc(NC(=O)CSc2nc3ncccc3[nH]2)cc1	-82.7*	i	2.1	-3.9	nt	i	24.7	92.8*	17.9	95.2*
CCN(c1ccc(NC(=O)CN2C(=O)NC3(CCOc4ccccc43)C2=O)cc1)C(C)C (stereo not given)	-81.6*	i	-5.8	-9.5	-0.131	i	-16.4	?	-9.1	90.1*
CCCCC1=CC2=CC(=O)C(C)(OC(=O)CC)C(=O)C2=CN1CCOC (stereo not given)	19.6	i	63.2	-1.8	0.00176	i	nt	nt	nt	nt
Nc1cc(=O)[nH]c(SCC(=O)NNC(=O)c2ccccc2)n1	9.2	i	75.5	-11.7	nt	i	nt	nt	nt	nt
c1ccc2c(CSc3nnc(-c4ccncc4)o3)cccc2c1	-83.3*	i	-0.2	-7.2	nt	i	5.0	94.3*	-7.9	95.6*
COc1ccc(Cc2nc(-c3ccc(Cl)cc3)no2)cc1	-88.4*	i	19.2	-7.8	-0.667	i	10.0	96.7*	-5.3	98.0*
Oc1ccc(Cl)cc1CNc1cnc2ccccc2c1	-97.0*	i	-21.0	-0.2	nt	i	14.1	99.5*	15.3	99.6*
